In ChEMBL document CHEMBL4330056, “Synthesis and Cytotoxic and Antiviral Profiling of Pyrrolo- and Furo-Fused 7-Deazapurine Ribonucleosides” (J Med Chem, 2018):
Active and inactive are the calls of the source. No cut-off for these calls is given here.

Key:
Hepatitis C virus [1] = assay: Antiviral activity against Hepatitis C virus genotype 1b infected in human Huh-luc replicon cells after 3 days by luciferase assay; type: functional, organism-based, Hepacivirus hominis; details: subtype 1b, 72 h
[2] = Cytotoxicity against human Hep2 cells assessed as reduction in cell viability after 3 days by CellTiter-Glo assay; type: cell-based; details: HEp-2 cells
Hepatitis C virus [3] = assay: Antiviral activity against Hepatitis C virus genotype 2a infected in human Huh-luc replicon cells after 3 days by luciferase assay; type: functional, organism-based, Hepacivirus hominis; details: subtype 2a, 72 h
BJ = assay: Antiproliferative activity against human BJ cells after 3 days by MTS assay; details: 72 h
MRC5 = assay: Antiproliferative activity against human MRC5 cells after 3 days by MTS assay; details: MRC5, 72 h
A549 = assay: Antiproliferative activity against human A549 cells after 3 days by MTS assay; type: functional, cell-based; details: A549, 72 h
CCRF-CEM = assay: Antiproliferative activity against human CCRF-CEM cells after 3 days by MTS assay; type: functional, cell-based; details: 72 h
[4] = Antiproliferative activity against human CEM-DNR-bulk cells after 3 days by MTS assay; details: 72 h
HCT-116 [5] = assay: Antiproliferative activity against human HCT116 cells after 3 days by MTS assay; type: functional, cell-based; details: HCT-116, 72 h
HCT-116 [6] = assay: Antiproliferative activity against p53 gene knocked out human HCT116 cells after 3 days by MTS assay; type: functional, cell-based; details: HCT-116, 72 h
K562 = assay: Antiproliferative activity against human K562 cells after 3 days by MTS assay; type: functional, cell-based; details: K562, 72 h
[7] = Antiproliferative activity against human K562-TAX cells after 3 days by MTS assay; type: functional, cell-based; details: 72 h
U2OS = assay: Antiproliferative activity against human U2OS cells after 3 days by MTS assay; type: functional, cell-based; details: 72 h
HL-60 = assay: Antiproliferative activity against human HL60 cells after 72 hrs by XTT assay; type: functional, cell-based; details: HL-60, 72 h
HepG2 = assay: Antiproliferative activity against human HepG2 cells after 72 hrs by XTT assay; type: functional, cell-based; details: HepG2, 72 h
HeLa S3 = assay: Antiproliferative activity against human HeLaS3 cells after 72 hrs by XTT assay; type: functional, cell-based; details: HeLa S3, 72 h
Adenosine kinase [8] = biological target: T1, Adenosine kinase (Homo sapiens, UniProt P55263); assay: Substrate activity at recombinant human ADK assessed as compound phosphorylation at 50 uM after 20 mins in presence of [3H]-adenosine by UPLC; type: ADME
Adenosine kinase [9] = biological target: T1, Adenosine kinase; assay: Inhibition of recombinant human ADK using [3H]-adenosine as substrate after 20 mins by TLC scanner-based analysis relative to control
How it was run: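 ADK inhibition: 50 μM adenosine substrate with 10 μM test compound and 97 ng enzyme, 20 min at 37 °C.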

Influenza A virus = assay: Antiviral activity against Influenza A virus (A/Mexico/4108/2009(H1N1)) infected in MDCK cells assessed as inhibited virus-induced cytopathic effect incubated for 2 days by XTT assay; type: functional, organism-based
Human orthopneumovirus = assay: Antiviral activity against Human respiratory syncytial virus A2 infected in Hep2 cells assessed as reduction in virus-induced cytopathic effect incubated for 4 days by CellTiter-Glo viability reagent based assay; type: functional, organism-based
Coxsackievirus B3 = assay: Antiviral activity against Human coxsackie B3 Nancy infected in human HeLa cells assessed as inhibited virus-induced cytopathic effect incubated for 2 days by XTT assay; type: functional, organism-based
Human alphaherpesvirus 1 = assay: Antiviral activity against human herpesvirus 1 HF infected in African green monkey Vero cells assessed as inhibited virus-induced cytopathic effect incubated for 3 days by XTT assay; type: functional, organism-based
dengue virus type 2 = assay: Antiviral activity against Dengue virus 2 Thailand/16681/84 infected in African green monkey Vero cells assessed as inhibition of virus replication incubated for 3 days by fluorescence microscopy; type: functional, organism-based

T1 sequence (P55263 whole entry): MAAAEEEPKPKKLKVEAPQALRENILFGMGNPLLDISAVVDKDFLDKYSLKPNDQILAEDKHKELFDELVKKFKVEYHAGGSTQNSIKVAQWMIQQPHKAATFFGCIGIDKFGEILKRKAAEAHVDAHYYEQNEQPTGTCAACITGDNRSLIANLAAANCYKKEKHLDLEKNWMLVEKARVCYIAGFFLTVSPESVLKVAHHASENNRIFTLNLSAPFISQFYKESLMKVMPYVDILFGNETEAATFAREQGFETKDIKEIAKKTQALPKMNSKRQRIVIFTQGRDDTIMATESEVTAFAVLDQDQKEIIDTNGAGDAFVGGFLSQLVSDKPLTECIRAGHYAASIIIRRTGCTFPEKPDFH

In the case of `CN(C)c1ncnc2c1c1c(ccn1C)n2[C@@H]1O[C@H](CO)[C@@H](O)[C@H]1O`, the EC50 (Hepatitis C virus [1]) is reported as greater than 44.4 µM, the CC50 at 72 h [2] is reported as greater than 44.4 µM and the EC50 (Hepatitis C virus [3]) is reported as greater than 44.4 µM. For the same compound, the IC50 (BJ) was greater than 50 µM, the IC50 (MRC5) was greater than 50 µM and the IC50 (A549) was greater than 50 µM. It also gave an IC50 (CCRF-CEM) greater than 50 µM, an IC50 [4] greater than 50 µM and an IC50 (HCT-116 [5]) greater than 50 µM. It also gave an IC50 (HCT-116 [6]) greater than 50 µM, an IC50 (K562) greater than 50 µM and an IC50 [7] greater than 50 µM. The IC50 (U2OS) was greater than 50 µM, the IC50 (HL-60) was greater than 50 µM and the IC50 (HepG2) was greater than 50 µM. For the same compound, the IC50 (HeLa S3) was greater than 50 µM, the Activity (Adenosine kinase [8]) was 0% and the IC50 (Adenosine kinase [9]) was greater than 10 µM. For the same compound, the Activity (Influenza A virus) was “inactive”, the Activity (Human orthopneumovirus) was “inactive” and the Activity (Coxsackievirus B3) was “inactive”. The Activity (Human alphaherpesvirus 1) was “inactive” and the Activity (dengue virus type 2) was “inactive”.
With `Cn1ccc2c1c1c(-c3ccoc3)ncnc1n2[C@@H]1O[C@H](CO)[C@@H](O)[C@H]1O` the EC50 (Hepatitis C virus [1]) was 20.2 µM, the CC50 at 72 h [2] was greater than 44.4 µM and the EC50 (Hepatitis C virus [3]) was 3.45 µM. For the same compound, the IC50 (BJ) was greater than 50 µM, the IC50 (MRC5) was greater than 50 µM and the IC50 (A549) was greater than 50 µM. It also gave an IC50 (CCRF-CEM) greater than 50 µM, an IC50 [4] greater than 50 µM and an IC50 (HCT-116 [5]) of 8.16 µM. For the same compound, the IC50 (HCT-116 [6]) was 9 µM, the IC50 (K562) was 0.94 µM and the IC50 [7] was greater than 50 µM. It also gave an IC50 (U2OS) of 2.41 µM, an IC50 (HL-60) greater than 50 µM and an IC50 (HepG2) greater than 50 µM. The IC50 (HeLa S3) was greater than 50 µM, the Activity (Adenosine kinase [8]) was 9% and the IC50 (Adenosine kinase [9]) was greater than 10 µM. The Activity (Influenza A virus) was “inactive”, the Activity (Human orthopneumovirus) was “inactive” and the Activity (Coxsackievirus B3) was “inactive”. For the same compound, the Activity (Human alphaherpesvirus 1) was “inactive” and the Activity (dengue virus type 2) was “inactive”.
Work on `OC[C@H]1O[C@@H](n2c3ccoc3c3c(-c4ccco4)ncnc32)[C@H](O)[C@@H]1O` yielded an EC50 (Hepatitis C virus [1]) of 0.17 µM, a CC50 at 72 h [2] greater than 44.4 µM and an EC50 (Hepatitis C virus [3]) greater than 44.4 µM. For the same compound, the IC50 (BJ) was greater than 50 µM, the IC50 (MRC5) was greater than 50 µM and the IC50 (A549) was greater than 50 µM. It also gave an IC50 (CCRF-CEM) of 0.45 µM, an IC50 [4] greater than 50 µM and an IC50 (HCT-116 [5]) greater than 50 µM. For the same compound, the IC50 (HCT-116 [6]) was greater than 50 µM, the IC50 (K562) was 7.03 µM and the IC50 [7] was 7.01 µM. For the same compound, the IC50 (U2OS) was 4.21 µM, the IC50 (HL-60) was 2.55 µM and the IC50 (HepG2) was greater than 50 µM. For the same compound, the IC50 (HeLa S3) was greater than 50 µM, the Activity (Adenosine kinase [8]) was 34% and the IC50 (Adenosine kinase [9]) was 3.94 µM. The Activity (Influenza A virus) was “inactive”, the Activity (Human orthopneumovirus) was “inactive” and the Activity (Coxsackievirus B3) was “inactive”. For the same compound, the Activity (Human alphaherpesvirus 1) was “inactive” and the Activity (dengue virus type 2) was “inactive”.
`Nc1ncnc2c1c1occc1n2[C@@H]1O[C@H](CO)[C@@H](O)[C@H]1O` showed an EC50 (Hepatitis C virus [1]) of 0.3 µM, a CC50 at 72 h [2] greater than 44.4 µM and an EC50 (Hepatitis C virus [3]) of 0.33 µM. It also gave an IC50 (BJ) greater than 50 µM, an IC50 (MRC5) greater than 50 µM and an IC50 (A549) greater than 50 µM. It also gave an IC50 (CCRF-CEM) greater than 50 µM, an IC50 [4] greater than 50 µM and an IC50 (HCT-116 [5]) of 48.4 µM. The IC50 (HCT-116 [6]) was greater than 50 µM, the IC50 (K562) was 6.04 µM and the IC50 [7] was 50 µM. It also gave an IC50 (U2OS) of 7.09 µM, an IC50 (HL-60) of 0.51 µM and an IC50 (HepG2) of 4.51 µM. For the same compound, the IC50 (HeLa S3) was 1.71 µM, the Activity (Adenosine kinase [8]) was 75% and the IC50 (Adenosine kinase [9]) was greater than 10 µM. The Activity (Influenza A virus) was “inactive”, the Activity (Human orthopneumovirus) was “inactive” and the Activity (Coxsackievirus B3) was “inactive”. For the same compound, the Activity (Human alphaherpesvirus 1) was “inactive” and the Activity (dengue virus type 2) was “inactive”.
With `CN(C)c1ncnc2c1c1ccn(C)c1n2[C@@H]1O[C@H](CO)[C@@H](O)[C@H]1O` the EC50 (Hepatitis C virus [1]) was greater than 44.4 µM, the CC50 at 72 h [2] was greater than 44.4 µM and the EC50 (Hepatitis C virus [3]) was greater than 44.4 µM. The IC50 (BJ) was greater than 50 µM, the IC50 (MRC5) was greater than 50 µM and the IC50 (A549) was greater than 50 µM. For the same compound, the IC50 (CCRF-CEM) was greater than 50 µM, the IC50 [4] was greater than 50 µM and the IC50 (HCT-116 [5]) was greater than 50 µM. It also gave an IC50 (HCT-116 [6]) greater than 50 µM, an IC50 (K562) greater than 50 µM and an IC50 [7] greater than 50 µM. For the same compound, the IC50 (U2OS) was greater than 50 µM, the IC50 (HL-60) was greater than 50 µM and the IC50 (HepG2) was greater than 50 µM. The IC50 (HeLa S3) was greater than 50 µM, the Activity (Adenosine kinase [8]) was 0% and the IC50 (Adenosine kinase [9]) was greater than 10 µM. For the same compound, the Activity (Influenza A virus) was “inactive”, the Activity (Human orthopneumovirus) was “inactive” and the Activity (Coxsackievirus B3) was “inactive”. For the same compound, the Activity (Human alphaherpesvirus 1) was “inactive” and the Activity (dengue virus type 2) was “inactive”.
